The results in this text go back to ChEMBL document CHEMBL1132346, “New type of febrifugine analogues, bearing a quinolizidine moiety, show potent antimalarial activity against Plasmodium malaria parasite” (J Med Chem, 1999).

What is called EC50 is the concentration at which the effect is half-maximal. High values mean a less potent agent, low ones a more potent agent. In general, ED50 refers to the midpoint of the dose-response relation. Low readings indicate an effect at a small dose, high ones a need for a large dose.

“And” between values parts separate entries of the source, which are not always exact repeats. Equal entries are not always repeated.

Assay [1] in a line: Selectivity is the ratio of antimalarial activity and cytotoxicity. The format is functional. The method in brief: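 Ratio of antimalarial activity to cytotoxicity, with cytotoxicity measured against FM3A mouse mammary cells.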
The next assay has as its system FM3A. In words: Compound was tested for cytotoxicity against FM3A mouse mammary cells. Format: functional, cell-based.
The subject of assay [2] is Mus musculus. In words: Compound was tested for antimalarial activity against mice (Mus musculus) malaria parasite Plasmodium berghei in vivo and the samples were administarted intraperitoneally. The settings on record: for ED50: ip. The format is functional.
Assay [3] deals with Plasmodium falciparum. In words: In vitro antimalarial activity against chloroquine-resistant Plasmodium falciparum K1. The format is functional, organism-based.
Assay [4] deals with Plasmodium falciparum. In words: In vitro antimalarial activity against chloroquine-sensitive Plasmodium falciparum FCR3. Format: functional, organism-based.
Assay [5] deals with Mus musculus. In words: Compound was tested for antimalarial activity against mice (Mus musculus) malaria parasite Plasmodium berghei in vivo mice (Mus musculus) and the samples were administarted intraperitoneally. The format is functional.
The test system of another assay is Plasmodium berghei. In words: In vivo antimalarial activity against Plasmodium berghei infected mice (Mus musculus) by intraperitoneal dose. Format: functional.

In the case of `CC1(C)[C@@H](n2cnc3ccccc3c2=O)C(=O)C[C@@H]2[C@@H](O)CCCN21`, in assay [1], the Selectivity is 238 and 127. Moreover, the EC50 turned out to be 380 nM in the assay with FM3A, 3 nM in the assay on Plasmodium falciparum [3] and 1.6 nM in the assay with Plasmodium falciparum [4]. In the assay on Mus musculus [2], this compound showed an ED90 of 19.4 µM/kg. The compound further showed an ED50 in the assay on Mus musculus [2] of 7.3 µmol/kg.
Consider `CC1(C)[C@H](n2cnc3ccccc3c2=O)C(=O)C[C@H]2[C@@H](O)CCCN21`, for which the Selectivity in assay [1] is 857 and 571. In addition, the results for the EC50 in the assay with FM3A, in the assay on Plasmodium falciparum [3] and in the assay on Plasmodium falciparum [4] were 2400 nM, 4.2 nM and 2.8 nM, respectively. The ED50 in the assay on Mus musculus [2] stood at 76 µmol/kg.
Consider `O=c1c2ccccc2ncn1CC1(O)C[C@@H]2NCCC[C@@H]2O1` (some centres undefined) [ISOFEBRIFUGINE], for which, in assay [1], the Selectivity was 53 and 100. The EC50 in the assay with FM3A came out at 180 nM; with Plasmodium falciparum [3] it was 1.8 nM; with Plasmodium falciparum [4], 3.4 nM. The compound further yielded an ED90 in the assay with Mus musculus [5] of 5 µM/kg.
Consider `O=C(C[C@@H]1NCCC[C@H]1O)Cn1cnc2ccccc2c1=O` (single isomer, unassigned) [FEBRIFUGINE], for which the Selectivity in assay [1] is 243 and 142. Besides, the EC50 is 170 nM in the assay on FM3A, 1.2 nM with Plasmodium falciparum [3] and 0.7 nM with Plasmodium falciparum [4]. The same compound showed an ED90 with Mus musculus [2] of 5 µM/kg. This compound also showed a 50% effective dose (ED50) in the assay on Mus musculus [2] of 1 µmol/kg.
On to `C[C@@H]1CC[C@H]2[C@@H](C)C(=O)O[C@@H]3O[C@@]4(C)CC[C@@H]1[C@]32OO4` [ARTEMISININ], for which the ED90 in the assay on Plasmodium berghei came out at 46 µM/kg. In the assay on Plasmodium berghei (ip), this compound displayed an ED50 of 17.7 µmol/kg.
Take `CCN(CC)CCCC(C)Nc1ccnc2cc(Cl)ccc12` (centres undefined) [CHLOROQUINE]: the EC50 was found to be 32000 nM with FM3A, 130 nM in the assay on Plasmodium falciparum [3] and 18 nM in the assay on Plasmodium falciparum [4]. The compound also registered an ED90 in the assay on Mus musculus [2] of 9.4 µM/kg. The compound also came in with an ED50 in the assay on Mus musculus [2] of 4.7 µmol/kg.
